# Source: PubChem BioAssay (several laboratories)
# This is a sample that favours compounds with a hit; in the whole collection about 1.3% have one here.
# core dimer inh = HCV core protein dimerization inhibition. TR-FRET GST/Flag-core106 dimerization, 1536-well. inhibition, % at 5 µM. 300,000 tested, 0.33% active. AID 1899;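 active means inhibition above the mean of all tested compounds plus 3 SD, set per screening campaign, cut at about 45% in these data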
#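 Assay system – GST-tagged and Flag-tagged HCV core protein residues 1-106 · Quantity – core106 proteins, GST 13.5 nM and Flag 17 nM · Benchmarks – unlabelled core106 and no-GST-core106 wells · Read-out basis – percent inhibition of core106 dimerization signal · Detection – time-resolved FRET, ex 340 nm, em 617 and 671 nm · Schedule – 4 h at 22.5 °C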
# HCV NS3 hel inh = inhibitors of Hepatitis C virus NS3 helicase. 290,000 tested, 0.56% active. inhibition, % at 10.9 µM. NS3 helicase DNA unwinding, Cy5 molecular beacon fluorescence;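 active means inhibition above the mean of all tested compounds plus 3 SD, set per campaign, cut at about 35% in these data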;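 further: 0% = DMSO wells and 100% = thioflavine S control wells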
#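 System: NS3 helicase fragment of HCV / Schedule: 1 h at 25 °C / Control set: DMSO alone as 0% and 110 µM thioflavine S as 100% / Reagent: Cy5/quencher beacon DNA duplex and ATP to start / Technique: Cy5 fluorescence / Replication: singlicate / Evaluation: % inhibition of end-to-start signal ratio versus controls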
# Tb MetRS inh = blocks T. brucei methionyl-tRNA synthetase activity. purified T. brucei MetRS, ATP depletion, Kinase-Glo luminescence. inhibition, % at 11.9 µM. 360,000 tested, 0.4% active. AID 624268;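 active means inhibition above a per-plate cutoff of the control wells' mean inhibition plus 3 SD, cut at about 5.5% in these data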;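 further: 0% = DMSO wells median and 100% = median of wells with control inhibitor compound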
#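 Measured by: Kinase-Glo luciferase luminescence reporting remaining unconsumed ATP. Material: purified T. brucei MetRS enzyme. Doses: 11.9 µM compound single dose, 0.9% DMSO. Medium: HEPES buffer containing pyrophosphatase, BSA, spermine, DTT. Times: 15 min preincubation, 2 h reaction, all 25 °C. Reagent: methionine, ATP and bulk E. coli tRNA.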
# Hep lipid drop = modulators of hepatic lipid droplet formation. inhibition, % at 6.5 µM. AID 1656. AML12 mouse hepatocytes, oleate lipid droplets, BODIPY imaging. 240,000 tested, 0.4% active;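 active means lipid droplet intensity inhibited by at least 50%, with more than 500 cells counted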
#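 Material – mouse AML12 hepatocyte cell line, fixed after treatment · Compound dosing – one dose, 6.5 µM compound · Times – compound with oleate, overnight · Measured by – Image-based BODIPY and DAPI two-channel analysis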
# Hep lipid conf = hepatic lipid droplet formation inhibition, confirmed | shares compounds with Hep lipid drop | AML12 mouse hepatocytes, BODIPY lipid droplet imaging; droplets induced with 100 µM oleic acid | 870 tested, 65% active | AID 463183 | inhibition, % at 5.2 µM;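 active means inhibition of lipid droplet metric at least 50%, with more than 300 cells in each of four replicates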;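 further: plate controls were DMSO with oleic acid for no effect and 5 µM Triacsin-C for full effect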
# AML12 tox img = counter-screen for cytotoxicity in AML12 mouse hepatocytes; shares compounds with Hep lipid drop; DAPI nuclear morphology cytotoxicity imaging; stronger effect = higher value; cells fed 100 µM oleate overnight; z-score at 5 µM; 870 tested, 3% active; AID 463200; in the data active means z-score above about 6.3;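 further: compound exposure lasted overnight at 37 °C before fixation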
# AML12 tox ATP = confirmation of cytotoxicity in AML12 mouse hepatocytes. shares compounds with Hep lipid drop. AML12 mouse hepatocyte viability, ATP luminescence; cells loaded with 100 µM oleic acid. cytotoxicity, % at 50 µM. 530 tested, under 10 active;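 active means cytotoxicity above 50% in each of four replicates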;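 further: compound exposure lasted overnight at 37 °C before the ATP read; 0% = DMSO-treated cells and 100% = wells with no cells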
# Active calls of the source: *; . = no result given.
SMILES,core dimer inh,HCV NS3 hel inh,Tb MetRS inh,Hep lipid drop,Hep lipid conf,AML12 tox img,AML12 tox ATP
CCOc1cc([C@@H]2C[C@H]3CN(c4ccccc4)C(=O)[C@]34CCCN24)ccc1OC,5,4,0,80*,97*,0.57,19
CCC(C)(C)NC(=O)C(c1ccc(C)cc1)N(CC1CCCO1)C(=O)CCC(=O)Nc1ccccn1 (stereo not drawn),-10,3,-1,61*,51,-0.15,.
N#CCN(C(=O)CSc1nnc(C2CC2)n1C1CC1)c1ccccc1,.,.,0,.,.,.,.
O=S1(=O)C[C@@H](N2CCN(c3ccccn3)CC2)[C@H](COCc2ccccc2)N1,.,.,-2,.,.,.,.
CCCN(CCC)c1ccc(CC(=O)NC(C)Cc2ccccc2)cc1 (stereo not drawn),0,-14,-1,101*,109*,-0.95,3
CCOC(=O)C1CCN(S(=O)(=O)c2ccc3c(c2)NC(=O)C(C)C(=O)N3)CC1 (stereo not drawn),-17,6,-1,63*,87*,-0.68,8
O=C(Nc1ccccn1)c1ccc(C(=O)Nc2ccccn2)cc1,8,-8,-1,13,.,.,.
COc1ccc(C(=O)OC(C)C(=O)NC(C)CCc2ccccc2)cc1[N+](=O)[O-] (stereo not drawn),-13,12,0,68*,109*,0.035,2
CCCCCCCCOC(=O)c1cc([N+](=O)[O-])c(Sc2ncnc3nc[nH]c23)c([N+](=O)[O-])c1,.,.,0,.,.,.,.
CC(C)C(=O)OCC(=O)NCc1ccccc1Cl,-2,-12,0,-11,.,.,.
CCN(C(=O)CSc1nnc(-c2ccccc2Br)o1)C1CCS(=O)(=O)C1 (stereo not drawn),1,-3,-1,3,.,.,.
Cn1c(SCC(=O)NCc2ccc(F)cc2)nc2ccccc21,-5,-2,0,.,.,.,.
CCC(C)NC(=O)c1ccc(N2CC3CC(C2)c2cccc(=O)n2C3)c(NC(=O)c2c(F)cccc2F)c1 (stereo not drawn),.,.,0,.,.,.,.
CC(C(=O)NC(C)(C)C)n1c(-c2ccc3c(c2)OCO3)nc2ccccc21 (stereo not drawn),.,.,0,.,.,.,.
COC(=O)[C@@H]1C[C@@]2(O)[C@H](O)[C@H](O)[C@H](O)C[C@H]2N1Cc1cc(F)ccc1F,-5,.,0,50*,19,-0.47,.
CCCCNC(=O)c1ccc2c(c1)N(C)C(=O)c1ccccc1S2,8,-2,0,78*,71*,0.54,13
Cc1nc(C(F)(F)F)ccc1C(=O)N1CCC1(C)C(=O)NS(=O)(=O)c1c(C)noc1C (stereo not drawn),.,.,0,.,.,.,.
CCOc1ccc(-c2csc(NNC3=NCCCCC3)n2)cc1,-9,-6,0,84*,111*,-0.65,15
CCCCc1cc(=O)oc2cc(C)c(CN3CCCC3)c(O)c12,51*,33,-1,-19,.,.,.
COc1cccc(NC(=O)CCC(=O)Nc2cc(OC)c(NC(=O)c3cccs3)cc2OC)c1,.,-23,0,79*,110*,0.008,9
NC(=O)N/N=C/c1ccc(-c2ccc([N+](=O)[O-])cc2)o1,-6,-10,-1,55*,-4,0.24,.
Cn1c(CC(=O)Nc2ccc(F)cc2)c(Sc2ccccc2)c2ccccc21,5,1,-2,14,.,.,.
CCOC(=O)c1c(C)[nH]c(N=Nc2ccccc2Cl)c1C,-7,1,0,65*,105*,0.39,5
O=C(COc1ccccc1C(=O)NCc1ccncc1)Nc1ccc(Br)cc1,-1,2,4,-8,.,.,.
CCN(CC(=O)NC1CCS(=O)(=O)C1)S(=O)(=O)c1c(C)c(C)cc(C)c1C (stereo not drawn),-9,.,0,.,.,.,.
SMILES,core dimer inh,HCV NS3 hel inh,Tb MetRS inh,Hep lipid drop,Hep lipid conf,AML12 tox img,AML12 tox ATP
CCCCn1c(=O)[nH]c(=O)c2c1nc(-c1ccc(-c3ccccc3)cc1)n2C,5,-19,0,64*,70*,-0.69,-5
Cc1ccc2nc(-c3ccc(C#N)cc3)c(Cc3ccccc3)n2c1,.,.,-1,.,.,.,.
COc1cc([C@@H]2C[C@H]3CN(c4ccccc4)C(=O)[C@]34CCCN24)cc(OC)c1OC,1,-4,1,3,.,.,.
O=C(NCCc1ccccn1)C1CCCN1S(=O)(=O)c1ccc(Cl)cc1 (stereo not drawn),2,16,-1,-1,.,.,.
N#C/C(=C\c1ccccc1)C(=O)Nc1nncs1,0,-20,1,13,.,.,.
COc1ccc(NC(=O)Cc2c(Sc3ccccc3)c3ccccc3n2C)cc1,-4,5,0,61*,91*,0.35,8
COc1cccc(C(C(=O)NC2CCCC2)N(CCC(C)C)C(=O)CCC(=O)Nc2cc(C)on2)c1 (stereo not drawn),14,7,0,23,.,.,.
Cc1cc2nc(-c3ccccc3)c(Cc3ccsc3)n2c(C)c1Br,.,.,-1,.,.,.,.
Cc1cccc(C)c1NC(=O)CSc1nnc(-c2ccco2)c(-c2ccco2)n1,72*,36,0,.,.,.,.
C[C@@H]1CN([C@@H](C)CO)C(=O)c2cc(NC(=O)C3CCCCC3)ccc2O[C@@H](C)CCCCO[C@@H]1CN(C)C(=O)CCCN(C)C,.,.,0,.,.,.,.
CS(=O)(=O)N(CC(=O)Nc1cccc(Br)c1)Cc1ccccc1,.,0,0,52*,84*,-0.59,25
Cc1cc(S(=O)(=O)N2CCCC2)c(C)s1,1,4,0,.,.,.,.
CCOC(=O)C1(CC2CC2)CCN(Cc2cnc(-c3ccc(OC)cc3)nc2)CC1,2,-6,-1,-11,.,.,.
O=C1c2ccccc2C2=Nc3ccccc3SC(c3cccc(F)c3)C12 (stereo not drawn),-6,-12,0,66*,65,8.8*,.
CCOC(=O)C1CCN(C(=O)C2(NC(=O)Nc3ccc(F)cc3F)CCCCC2)CC1,2,-1,0,69*,97*,-0.0011,12
COc1ccc(/C=N/NC(=O)c2nn(-c3ccc(C)c(C)c3)c(=O)c3ccccc23)cc1,56*,9,-1,3,.,.,.
CCCCC(=O)N(C)c1c(CC)nc2c(OCC(=O)c3ccc(Cl)cc3Cl)cccn12,.,.,0,.,.,.,.
Cc1cccc(C(=O)NNC(=O)c2cc3cc4ccccc4nc3s2)c1,25,0,-1,.,.,.,.
CCCOc1ccc(F)cc1-c1cc(C(=O)NCc2cccs2)[nH]n1,.,.,0,.,.,.,.
